Experiments:
[1] = target: T1, Dual specificity tyrosine-phosphorylation-regulated kinase 2 (Homo sapiens, UniProt Q92630); experiment: Inhibition of DYRK2 (unknown origin) using woodtide as substrate after 40 mins in presence of [gamma-33P]ATP by microbeta scintillation counting
T1 sequence (Q92630 whole entry): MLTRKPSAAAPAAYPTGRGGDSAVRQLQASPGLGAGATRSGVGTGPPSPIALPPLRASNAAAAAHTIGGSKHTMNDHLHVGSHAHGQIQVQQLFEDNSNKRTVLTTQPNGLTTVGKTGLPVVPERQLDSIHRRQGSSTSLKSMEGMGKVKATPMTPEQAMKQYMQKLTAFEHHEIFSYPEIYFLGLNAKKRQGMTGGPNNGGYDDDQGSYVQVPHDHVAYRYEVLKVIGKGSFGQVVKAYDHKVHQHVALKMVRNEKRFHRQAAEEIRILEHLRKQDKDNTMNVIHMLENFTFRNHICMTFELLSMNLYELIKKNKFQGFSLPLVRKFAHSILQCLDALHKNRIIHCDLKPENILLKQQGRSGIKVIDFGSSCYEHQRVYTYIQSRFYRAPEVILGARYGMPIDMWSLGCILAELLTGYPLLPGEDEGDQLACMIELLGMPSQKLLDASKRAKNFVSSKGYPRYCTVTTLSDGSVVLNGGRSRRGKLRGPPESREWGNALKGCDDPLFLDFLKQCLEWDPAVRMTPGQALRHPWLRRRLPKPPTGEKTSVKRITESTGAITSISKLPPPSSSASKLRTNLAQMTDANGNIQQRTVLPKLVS

[2] = target: Dual specificity tyrosine-phosphorylation-regulated kinase 1A (Homo sapiens, UniProt Q13627); experiment: Inhibition of DYRK1A (unknown origin) using woodtide as substrate after 10 mins in presence of [gamma-33P]ATP by microbeta scintillation counting
[3] = target: Dual specificity tyrosine-phosphorylation-regulated kinase 1B (Homo sapiens, UniProt Q9Y463); experiment: Inhibition of DYRK1B (unknown origin) using woodtide as substrate after 40 mins in presence of [gamma-33P]ATP by microbeta scintillation counting
[4] = target: Dual specificity protein kinase CLK1 (Homo sapiens, UniProt P49759); experiment: Inhibition of CLK1 (unknown origin) using KKGRSRSRSRSRSR as substrate after 40 mins in presence of [gamma-33P]ATP by microbeta scintillation counting
Summary of the method: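 CLK1 was assayed with RS peptide substrate at 100 µM ATP.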

[5] = Cytotoxicity against patient-derived RN1 cells assessed as reduction in cell viability after 3 days by Alamar blue assay; format: functional, cell-based; conditions: Homo sapiens, RN1, 72 h
Summary of the method: (§1)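 The patient-derived glioblastoma lines were grown as stem cells under defined conditions to keep the phenotype and genotype of the resected tumours. Viability after treatment was read with Alamar blue.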

[6] = Cytotoxicity against patient-derived WK1 cells assessed as reduction in cell viability after 5 days by Alamar blue assay; format: functional, cell-based; conditions: Homo sapiens, WK1, 120 h; summary of the method: as §1
[7] = Cytotoxicity against patient-derived JK2 cells assessed as reduction in cell viability after 3 days by Alamar blue assay; format: functional, cell-based; conditions: Homo sapiens, JK2, 72 h; summary of the method: as §1
[8] = Cytotoxicity against patient-derived SJH1 cells assessed as reduction in cell viability after 3 days by Alamar blue assay; format: functional, cell-based; conditions: Homo sapiens, SJH1, 72 h; summary of the method: as §1

Sequence of Dual specificity tyrosine-phosphorylation-regulated kinase 1B (Q9Y463 whole entry): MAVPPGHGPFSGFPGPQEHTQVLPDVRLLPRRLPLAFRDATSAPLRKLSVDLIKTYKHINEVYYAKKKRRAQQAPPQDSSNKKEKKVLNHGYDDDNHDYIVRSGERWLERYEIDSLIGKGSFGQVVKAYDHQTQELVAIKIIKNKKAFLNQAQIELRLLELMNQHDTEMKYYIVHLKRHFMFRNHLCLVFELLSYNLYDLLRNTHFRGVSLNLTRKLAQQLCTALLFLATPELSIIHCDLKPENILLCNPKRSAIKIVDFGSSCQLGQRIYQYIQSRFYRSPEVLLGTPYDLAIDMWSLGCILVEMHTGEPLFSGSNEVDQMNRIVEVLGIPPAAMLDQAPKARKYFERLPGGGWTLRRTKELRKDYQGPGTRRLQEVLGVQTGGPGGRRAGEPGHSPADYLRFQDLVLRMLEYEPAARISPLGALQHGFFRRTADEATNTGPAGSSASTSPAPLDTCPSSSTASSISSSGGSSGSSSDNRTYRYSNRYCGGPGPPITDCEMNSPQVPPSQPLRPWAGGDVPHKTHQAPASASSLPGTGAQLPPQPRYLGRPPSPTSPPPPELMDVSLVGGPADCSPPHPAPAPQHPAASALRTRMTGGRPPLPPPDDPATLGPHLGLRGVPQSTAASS
Sequence of Dual specificity protein kinase CLK1 (P49759 whole entry): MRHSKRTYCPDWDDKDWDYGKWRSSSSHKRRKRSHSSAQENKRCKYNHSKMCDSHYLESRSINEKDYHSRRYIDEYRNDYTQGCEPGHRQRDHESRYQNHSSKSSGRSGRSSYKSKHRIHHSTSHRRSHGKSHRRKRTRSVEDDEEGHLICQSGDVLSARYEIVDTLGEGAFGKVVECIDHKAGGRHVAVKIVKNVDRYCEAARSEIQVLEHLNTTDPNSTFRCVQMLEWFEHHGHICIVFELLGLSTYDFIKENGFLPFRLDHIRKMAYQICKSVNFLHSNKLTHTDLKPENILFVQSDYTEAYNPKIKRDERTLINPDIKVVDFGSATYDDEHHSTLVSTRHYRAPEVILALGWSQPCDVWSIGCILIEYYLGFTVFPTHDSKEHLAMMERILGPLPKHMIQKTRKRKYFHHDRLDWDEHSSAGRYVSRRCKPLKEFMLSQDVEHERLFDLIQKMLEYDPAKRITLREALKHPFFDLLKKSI

Row | SMILES | IC50 [1] | IC50 [2] | IC50 [3] | IC50 [4] | EC50 [5] | EC50 [6] | EC50 [7] | EC50 [8]
1 | NC(=O)Nc1ccc(-c2cnc3[nH]cc(-c4ccc(O)cc4)c3c2)cc1 | 476 nM | 31 nM | 17 nM | 9.6 nM | 22000 nM | > 50000 nM | > 50000 nM | 28000 nM
2 | Oc1ccc(-c2c[nH]c3ncc(-c4ccc(-c5nnn[nH]5)cc4)cc23)cc1 | 408 nM | 86 nM | 42 nM | 70 nM | > 50000 nM | > 50000 nM | > 50000 nM | > 50000 nM
3 | O=C(Nc1cccc(O)c1)c1c[nH]c2ncc(-c3ccc(O)cc3)cc12 | > 1000 nM | > 1000 nM | > 1000 nM | > 1000 nM | > 50000 nM | > 50000 nM | > 50000 nM | > 50000 nM
4 | Oc1ccc(-c2cnc3[nH]cc(-c4ccc(O)cc4)c3c2)cc1 | 166 nM | 14 nM | 15 nM | 48 nM | 2000 nM | 1100 nM | 5100 nM | 4100 nM
5 | Oc1ccc(-c2ccc3[nH]nc(-c4ccc(O)cc4)c3c2)cc1 | > 1000 nM | > 1000 nM | > 1000 nM | > 1000 nM | > 50000 nM | > 50000 nM | > 50000 nM | > 50000 nM
6 | Oc1ccc(-c2ccc3[nH]cc(-c4ccc(O)cc4)c3c2)cc1 | > 1000 nM | > 1000 nM | > 1000 nM | > 1000 nM | > 50000 nM | > 50000 nM | > 50000 nM | > 50000 nM
7 | Oc1ccc(-c2cnc3[nH]cc(-c4ccc5[nH]ccc5c4)c3c2)cc1 | 571 nM | 169 nM | 83 nM | 117 nM | 5700 nM | 6200 nM | 6300 nM | 2200 nM
8 | O=C(Nc1ccc(O)cc1)c1cnc2[nH]cc(-c3ccc(O)cc3)c2c1 | > 1000 nM | 344 nM | 128 nM | 12 nM | 12500 nM | 21000 nM | 37800 nM | 5200 nM
